Test results: ChEMBL document CHEMBL1145864, “Synthesis and structure-activity relationship of a new series of COX-2 selective inhibitors: 1,5-diarylimidazoles” (J Med Chem, 2003)

How the values were obtained:
[1] = target: T1, Prostaglandin G/H synthase 2 (Homo sapiens) (UniProt P35354); conditions: Blood; at 10 µM
T1 sequence (whole entry): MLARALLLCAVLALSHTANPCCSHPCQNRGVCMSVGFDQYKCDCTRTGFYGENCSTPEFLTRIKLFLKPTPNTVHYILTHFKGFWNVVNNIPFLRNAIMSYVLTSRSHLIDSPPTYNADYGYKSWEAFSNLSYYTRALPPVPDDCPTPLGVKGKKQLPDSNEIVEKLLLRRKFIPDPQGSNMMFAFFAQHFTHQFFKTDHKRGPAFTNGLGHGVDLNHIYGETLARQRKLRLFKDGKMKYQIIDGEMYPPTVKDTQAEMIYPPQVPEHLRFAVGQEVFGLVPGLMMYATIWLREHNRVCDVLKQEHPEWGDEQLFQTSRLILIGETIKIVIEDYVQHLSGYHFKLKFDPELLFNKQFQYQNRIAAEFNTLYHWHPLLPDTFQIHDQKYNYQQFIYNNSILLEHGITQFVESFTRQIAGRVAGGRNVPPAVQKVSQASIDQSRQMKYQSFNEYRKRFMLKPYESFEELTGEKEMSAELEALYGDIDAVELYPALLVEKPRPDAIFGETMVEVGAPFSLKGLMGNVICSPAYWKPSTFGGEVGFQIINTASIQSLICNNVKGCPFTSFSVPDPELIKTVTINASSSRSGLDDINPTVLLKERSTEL

[2] = test system: Rattus norvegicus; assay: In vivo anti-inflammatory activity determined by rat carrageenan paw edema method at 10 mg/kg perorally; assay type: functional; conditions: route oral
[3] = target: T1, Prostaglandin G/H synthase 2 (Homo sapiens); conditions: Blood; at 1 µM
[4] = test system: Rattus norvegicus; assay: In vivo anti-inflammatory activity by air pouch model at 1 mg/kg perorally in rat.; assay type: functional; conditions: route oral
Outline: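 Rat air pouch: sterile air (20 mL) was injected subcutaneously, with 10 mL refills every 2 days. On day 7, 2 mL of 1% lambda-carrageenan in saline was injected into the pouch. Compound was given orally (suspension in 1% CMC/Tween-80, 10 mL/kg) 0.5 h before carrageenan. At 6 h, exudate was collected and centrifuged, and supernatant PGE2 was measured by ELISA.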

[5] = target: Prostaglandin G/H synthase 1 (Homo sapiens, UniProt P23219); assay type: cell-based, U-937
Sequence of Prostaglandin G/H synthase 1 (P23219 whole entry): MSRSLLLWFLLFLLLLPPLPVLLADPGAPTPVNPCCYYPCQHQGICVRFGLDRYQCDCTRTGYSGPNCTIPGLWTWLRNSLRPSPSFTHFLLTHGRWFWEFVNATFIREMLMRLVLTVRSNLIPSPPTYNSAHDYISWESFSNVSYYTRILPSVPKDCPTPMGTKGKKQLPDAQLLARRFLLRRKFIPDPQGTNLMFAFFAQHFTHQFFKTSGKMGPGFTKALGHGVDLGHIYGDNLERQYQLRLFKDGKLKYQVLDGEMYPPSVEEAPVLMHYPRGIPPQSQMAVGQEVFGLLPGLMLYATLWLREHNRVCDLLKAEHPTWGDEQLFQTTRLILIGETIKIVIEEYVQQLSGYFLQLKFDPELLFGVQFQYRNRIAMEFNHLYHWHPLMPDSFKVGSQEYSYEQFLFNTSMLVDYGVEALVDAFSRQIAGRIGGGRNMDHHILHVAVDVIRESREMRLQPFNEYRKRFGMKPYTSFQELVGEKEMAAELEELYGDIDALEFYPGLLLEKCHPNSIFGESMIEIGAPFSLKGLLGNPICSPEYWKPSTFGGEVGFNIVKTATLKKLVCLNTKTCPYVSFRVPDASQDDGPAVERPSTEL

inhibition [1] [%] | inhibition [3] [%] | IC50 [5] [µM] | SMILES | inhibition in vivo at 10 mg/kg [2] [%] | inhibition in vivo at 1 mg/kg [4] [%]
100 | 85.2 | > 10 | CS(=O)(=O)c1ccc(-n2cnc(Br)c2-c2ccc(F)cc2)cc1 |  | 91.4
 |  | > 10 | CC(C)Oc1ccc(-c2c(Cl)ncn2-c2ccc(S(C)(=O)=O)cc2)cc1 |  | 
71.6 |  | > 10 | CS(=O)(=O)c1ccc(-n2cnc(Cl)c2-c2ccc(N)cc2)cc1 | 15.3 | 
100 | 77.1 | > 10 | COc1cc(-c2c(Cl)ncn2-c2ccc(S(C)(=O)=O)cc2)ccc1C | 9.2 | 
100 | 66.2 | 100 | CS(=O)(=O)c1ccc(-n2cnc(Cl)c2-c2ccccc2F)cc1 | 21.5 | 
 |  | > 10 | CS(=O)(=O)c1ccc(-n2cnc(Cl)c2-c2ccc(OC(F)(F)F)cc2)cc1 |  | 
86.5 | 34.5 | > 10 | Cc1ncn(-c2ccc(S(C)(=O)=O)cc2)c1-c1ccc(F)cc1 |  | 45
88.5 | 49 | 0.9 | CSc1ccc(-c2c(Cl)ncn2-c2ccc(S(C)(=O)=O)cc2)cc1 | 21.7 | 
100 |  | 4 | Cc1cc(-c2c(Cl)ncn2-c2ccc(S(C)(=O)=O)cc2)ccc1Cl |  | 
100 | 47.7 | > 10 | CCOc1ccc(-c2c(Cl)ncn2-c2ccc(S(C)(=O)=O)cc2)cc1Cl | 2 | 
100 | 70 | > 10 | CC(C)c1ccc(-c2c(Cl)ncn2-c2ccc(S(C)(=O)=O)cc2)cc1 | 17 | 
100 | 51.9 | > 10 | CS(=O)(=O)c1ccc(-n2cnc(Cl)c2-c2cccc(F)c2)cc1 | 22.8 | 
65.5 | 69.9 | 0.11 | CS(=O)(=O)c1ccc(-n2cnc(Cl)c2-c2ccc3c(c2)CCO3)cc1 | 29 | 
 | 0 | > 10 | CCCOc1ccc(-c2c(Cl)ncn2-c2ccc(S(C)(=O)=O)cc2)cc1 |  | 
15.3 |  | > 10 | CS(=O)(=O)c1ccc(-c2c(Cl)ncn2-c2ccc(F)cc2)cc1 |  | 
59.9 |  | > 10 | CC1Cc2cc(-c3c(Cl)ncn3-c3ccc(S(C)(=O)=O)cc3)ccc2O1 (stereo not given) |  | 
95.2 | 96.5 | > 10 | CCOc1ccc(-c2c(Cl)ncn2-c2ccc(S(C)(=O)=O)cc2)cc1F | 14.1 | 
36 |  | > 10 | CS(=O)(=O)c1ccc(-c2c(Br)ncn2-c2ccc(F)cc2)cc1 |  | 
3.8 |  | > 10 | CCc1ncn(-c2ccc(S(C)(=O)=O)cc2)c1-c1ccc(F)cc1 |  | 
3.4 |  | > 10 | C=CCc1ncn(-c2ccc(S(C)(=O)=O)cc2)c1-c1ccc(F)cc1 |  | 
 |  | > 10 | CC(=O)Nc1ccc(-c2c(Cl)ncn2-c2ccc(S(C)(=O)=O)cc2)cc1 |  | 
 |  | > 10 | CCS(=O)(=O)c1ccc(-c2c(Cl)ncn2-c2ccc(S(C)(=O)=O)cc2)cc1 |  | 
100 | 74.9 | > 10 | CS(=O)(=O)c1ccc(-n2cnc(Cl)c2-c2cccnc2)cc1 | 19 | 
91.9 | 60 | > 10 | CCCc1ccc(-c2c(Cl)ncn2-c2ccc(S(C)(=O)=O)cc2)cc1 | 0 | 
100 | 88.4 | > 10 | CS(=O)(=O)c1ccc(-n2cnc(Cl)c2-c2ccc(Cl)cc2)cc1 | 9.1 | 
100 | 100 | > 10 | CCOc1ccc(-c2c(Cl)ncn2-c2ccc(S(C)(=O)=O)cc2)cc1 | 16.3 | 
97.3 | 76.7 | > 10 | CCSc1ccc(-c2c(Cl)ncn2-c2ccc(S(C)(=O)=O)cc2)cc1 | 12.3 | 
100 | 100 | 1.3 | COc1ccc(-c2c(Cl)ncn2-c2ccc(S(C)(=O)=O)cc2)cc1 | 33.4 | 

The remaining lines, values behind:

SMILES | inhibition [1] [%] | inhibition [3] [%] | IC50 [5] [µM] | inhibition in vivo at 10 mg/kg [2] [%] | inhibition in vivo at 1 mg/kg [4] [%]
CS(=O)(=O)c1ccc(-c2cnc(Br)n2-c2ccc(F)cc2)cc1 | 92.8 | 56.2 | > 10 | 40.4 | 35.5
COC(=O)c1ncc(-c2ccc(S(C)(=O)=O)cc2)n1-c1ccc(F)cc1 | 39.1 |  | > 10 |  | 
CS(=O)(=O)c1ccc(-n2cnc(Cl)c2-c2ccc(F)cc2F)cc1 | 100 | 79.6 | 23.8 | 8.6 | 
Cc1nc(Cl)c(-c2ccc(F)cc2)n1-c1ccc(S(C)(=O)=O)cc1 | 27.5 |  | > 10 |  | 
CS(=O)(=O)c1ccc(-n2cncc2-c2ccc(F)cc2)cc1 | 56.9 |  | > 10 |  | 
Cc1ncc(-c2ccc(S(C)(=O)=O)cc2)n1-c1ccc(F)cc1 | 68 |  | > 10 | 21.7 | 
COc1ccc(-c2c(Cl)ncn2-c2ccc(S(N)(=O)=O)cc2)cc1Cl | 99.9 |  | 1.2 | 24 | 
CS(=O)(=O)c1ccc(-n2c(-c3ccc(F)cc3)cnc2CO)cc1 | 27.4 |  | > 10 |  | 
NS(=O)(=O)c1ccc(-n2cnc(Cl)c2-c2ccc(Cl)nc2)cc1 | 97.6 | 19.6 | > 10 | 18.1 | 
CCOc1cc(OCC)cc(-c2c(Cl)ncn2-c2ccc(S(C)(=O)=O)cc2)c1 | 0 |  | > 10 |  | 
CS(=O)(=O)c1ccc(-c2cnc(Cl)n2-c2ccc(F)cc2)cc1 | 100 | 85.6 | > 10 | 20.4 | 55.2
CS(=O)(=O)c1ccc(-n2c(-c3ccc(F)cc3)cnc2Cl)cc1 |  |  | > 10 |  | 
CS(=O)(=O)c1ccc(-n2c(Cl)nc(Cl)c2-c2ccc(F)cc2)cc1 | 0 |  | > 10 |  | 
CS(=O)(=O)c1ccc(-c2cnc(CO)n2-c2ccc(F)cc2)cc1 | 8.1 |  | > 10 |  | 
CCOc1ccc(-c2c(Cl)ncn2-c2ccc(S(N)(=O)=O)cc2)cc1Cl | 99.9 | 26.8 | 15.5 | 18.5 | 
CS(=O)(=O)c1ccc(-n2cnc(Cl)c2-c2cc3ccccc3o2)cc1 |  |  | > 1 |  | 

SMILES | inhibition [1] [%] | inhibition [3] [%] | IC50 [5] [µM] | inhibition in vivo at 10 mg/kg [2] [%] | inhibition in vivo at 1 mg/kg [4] [%]
CS(=O)(=O)c1ccc(-n2cnc(Cc3ccccc3)c2-c2ccc(F)cc2)cc1 | 60.5 |  | > 10 |  | 
COc1ccc(-c2c(Cl)ncn2-c2ccc(S(C)(=O)=O)cc2)c(F)c1 | 100 | 100 | 0.11 | 33 | 
CS(=O)(=O)c1ccc(-n2cnc(Cl)c2-c2cc(F)cc(F)c2)cc1 | 61.6 |  | > 10 |  | 
Cc1nc(Cl)n(-c2ccc(F)cc2)c1-c1ccc(S(C)(=O)=O)cc1 | 42.6 |  | > 10 |  | 
CS(=O)(=O)c1ccc(-c2cnc(CF)n2-c2ccc(F)cc2)cc1 | 16.8 |  | > 10 |  | 
CS(=O)(=O)c1ccc(-c2cnc(C=O)n2-c2ccc(F)cc2)cc1 | 70.9 |  | > 10 | 27.5 | 
CCCCCc1ncn(-c2ccc(S(C)(=O)=O)cc2)c1-c1ccc(F)cc1 | 64.4 |  | > 10 |  | 
CS(=O)(=O)c1ccc(-c2cncn2-c2ccc(F)cc2)cc1 | 63.4 |  | > 10 |  | 
CCOc1ccc(-c2c(Cl)ncn2-c2ccc(S(N)(=O)=O)cc2)cc1F | 100 | 57 | 76 | 30.3 | 
COc1c(Cl)cc(-c2c(Cl)ncn2-c2ccc(S(C)(=O)=O)cc2)cc1Cl | 99.8 | 37.3 | > 10 | 16.5 | 
CS(=O)(=O)c1ccc(-c2cnc(C(=O)c3ccccc3)n2-c2ccc(F)cc2)cc1 | 95 |  | > 10 |  | 
CS(=O)(=O)c1ccc(-n2c(CO)nc(Cl)c2-c2ccc(F)cc2)cc1 | 2.4 |  | > 10 |  | 
CS(=O)(=O)c1ccc(-n2cnc(Cl)c2-c2cc(Br)co2)cc1 |  |  | > 1 |  | 
CS(=O)(=O)c1ccc(-c2c(Cl)nc(Cl)n2-c2ccc(F)cc2)cc1 | 51.6 |  | > 10 |  | 
CS(=O)(=O)c1ccc(-n2c(-c3ccc(F)cc3)cnc2C(=O)c2ccccc2)cc1 | 0 |  | > 10 |  | 
